Hits are enriched below; roughly 3.7% of the tested compounds scored in any of these assays.
KCNQ1 act: potentiators or activators of KCNQ1 channel, primary screen, cell-based, thallium flux, high-throughput. 310,000 tested, 0.35% active. CHO-K1 KCNQ1, thallium flux FluxOR fluorescence; active compounds read high. B-score at 10 µM. Potassium voltage-gated channel subfamily KQT member 1 (Homo sapiens), P51787;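 active = fluorescence ratio B-score, a plate-corrected score, at least three library SD, with initial intensity B-score within 5 SD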
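Assay system: CHO-K1 cells stably expressing KCNQ1; Medium: assay buffer with matched DMSO; Also added: K+/Tl+ depolarizing stimulus; Dosing: single dose; Timing: dye 90 min, compound 20 min, room temperature; Measured by: kinetic FluxOR thallium fluorescence, 10-s 1-Hz baseline, 110-s post-stimulus read; Read-out: peak-minus-minimum fluorescence over initial fluorescence, negative-control normalized, B-scored.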
KCNK9 inh: KCNK9 potassium channel inhibitors, primary screen, HEK293 cells, thallium flux | Potassium channel subfamily K member 9 (Homo sapiens), Q9NPC2 | FluxOR thallium flux fluorescence; active compounds read low | B-score at 10 µM | 310,000 tested, 1.2% active | AID 488922, 2010;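 active = ratio B-score over 3 SD below the library mean, with starting fluorescence within 5 SD of its mean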;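 also: negative B-score means less thallium flux so channel inhibition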
Target sequence (Q9NPC2 whole entry, looked up): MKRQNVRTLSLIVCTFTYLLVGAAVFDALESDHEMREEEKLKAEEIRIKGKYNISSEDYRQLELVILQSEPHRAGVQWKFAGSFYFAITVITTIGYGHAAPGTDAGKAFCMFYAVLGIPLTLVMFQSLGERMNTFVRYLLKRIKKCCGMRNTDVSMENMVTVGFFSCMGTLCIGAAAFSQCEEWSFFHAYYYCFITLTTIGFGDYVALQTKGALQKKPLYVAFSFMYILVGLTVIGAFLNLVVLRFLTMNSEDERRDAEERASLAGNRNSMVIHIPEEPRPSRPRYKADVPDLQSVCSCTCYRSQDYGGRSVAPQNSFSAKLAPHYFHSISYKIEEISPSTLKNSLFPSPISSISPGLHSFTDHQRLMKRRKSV
KCNQ1 block: inhibitors of human KCNQ1 channel, primary screen, cell-based, thallium flux, high-throughput; CHO-K1 KCNQ1, FluxOR thallium flux fluorescence; active compounds read high; B-score at 10 µM; AID 2642, 2010; 310,000 tested, 1.3% active; Potassium voltage-gated channel subfamily KQT member 1 (Homo sapiens), P51787;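 active = compounds whose thallium flux B-score, printed positive for inhibition, exceeds three library SD while starting fluorescence stays within three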;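 also: channel opened by potassium depolarization with thallium stimulus after 20 min compound exposure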
hERG rescue: hERG rescue from dofetilide block, primary screen, cell-based, CHO-hERG, FluxOR thallium flux, dofetilide IC70; Voltage-gated inwardly rectifying potassium channel KCNH2 (Homo sapiens), Q12809; dofetilide IC70 present; AID 1511, 2009; activation (rescue from dofetilide block), less the hit threshold, % at 10 µM; 310,000 tested, 0.51% active;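 active = activation above the mean of controls blocked by dofetilide plus 5 SD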;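 also: thallium influx through hERG after potassium depolarization seen as dye fluorescence rise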
Kir21 block: inhibitors of mouse Kir2.1 inward-rectifier potassium channel; HEK293-Kir2.1, FluxOR thallium flux fluorescence; active compounds read low; B-score at 10 µM; 310,000 tested, 0.85% active;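 active = fluorescence ratio B-score at or below minus 3 SD of library scores, with starting-brightness B-score within 2 SD, cut at about -4.2 in these data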;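 also: channel flux triggered by added potassium and thallium sulfate stimulus; B-score of peak minus minimum fluorescence over baseline after thallium stimulus; more negative B-score means stronger Kir2.1 block with less thallium influx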
KCNK3 inh: human KCNK3 channel inhibitors, primary screen, CHO cells, FluxOR thallium flux, B-score; Potassium channel subfamily K member 3 (Homo sapiens), O14649; FluxOR fluorescence; active compounds read low; B-score at 10 µM; 340,000 tested, 0.84% active;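 active = B-score under library mean minus 4 SD, starting fluorescence ratio at most library mean plus 5 SD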;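 also: more negative B-score means stronger inhibition of thallium flux through KCNK3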
KCNK9 block conf: KCNK9 potassium channel inhibitors, confirmation, HEK293 cells, thallium flux, duplicate. shares compounds with KCNK9 inh. FluxOR thallium flux fluorescence. inhibition, % at 10 µM. 4,900 tested, 43% active. AID 492992, 2010;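 active = thallium signal inhibited by more than 5 SD of the compound-free buffer control wells, on both duplicate plates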
Kir21 sel: mouse Kir2.1 channel inhibition, confirmation, selectivity assay for KCNK9 modulator project, cell-based, HEK293, thallium flux. shares compounds with KCNK9 inh. AID 492993, 2010. inhibition, % at 10 µM. 4,900 tested, 4% active. Kir2.1 cells, FluxOR thallium flux fluorescence;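 active = thallium signal drop more than 5 SD beyond the mean of the no-compound control wells, seen in both duplicate plates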;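 also: signal is fluorescence rise after thallium addition divided by baseline fluorescence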
KCNK9 uninduced: thallium flux in non-induced HEK293 cells, confirmation, counter-screen for KCNK9 inhibitor project, cell-based, second counter screen, non-induced KCNK9-HEK293 | shares compounds with KCNK9 inh | FluxOR thallium flux | inhibition, % at 10 µM | 4,900 tested, 40% active | AID 492997, 2010;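 active = thallium signal drop beyond 5 SD of the untreated control mean, on both duplicate plates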
KCNK3 confirm: retest of human KCNK3 channel inhibitors, confirmation, CHO cells, FluxOR thallium flux, triplicate | shares compounds with KCNK3 inh | FluxOR fluorescence; 0% buffer, 100% carvedilol maximal block | ratio percent of control, % at 10 µM | 2,400 tested, 99% active;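 active = ratio percent of control, averaged over triplicates, above buffer control mean plus 5 SD, cut at about 64% in these data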;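 also: ratio is the fluorescence rise from min to max over baseline after thallium stimulus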
KCNK3 uninduced: thallium flux inhibition in non-induced cells, primary screen, counter-screen for KCNK3 inhibitor project, cell-based, non-induced KCNK3 line, FluxOR thallium, triplicate; shares compounds with KCNK3 inh; non-induced KCNK3 parental cells; active compounds read low; thallium flux ratio (lower = more inhibition) at 10 µM; 2,400 tested, 40% active; AID 651747, 2012;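 active = thallium flux ratio, averaged over three wells, more than 5 SD below the buffer control mean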;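 also: host cells are CHO cells without KCNK3 induction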
Each line names hits and unclear results; the compound was inactive in the other large screens (follow-up assays come after a bar, where shown).

CSCc1ccc(C(=O)Nc2ccc(C(N)=O)cc2)cc1	none
COc1cccc(OC)c1C(=O)Nc1cccc(-c2nc3ccccc3[nH]2)c1	KCNK9 inh -13, KCNK3 inh -9.9 | KCNK9 block conf 40% | Kir21 sel inactive | KCNK9 uninduced inactive | KCNK3 confirm 133 | KCNK3 uninduced 0.12
Cc1cc(C)c2oc(=O)cc(CN3CCCCC3)c2c1	none | KCNK9 block conf inactive | Kir21 sel inactive | KCNK9 uninduced inactive
CC1CCCCN1S(=O)(=O)c1ccc(NC(=O)c2cccs2)cc1 (stereo not drawn)	KCNK9 inh -8.7 | KCNK9 block conf 41% | Kir21 sel inactive | KCNK9 uninduced inactive | KCNK3 confirm 88 | KCNK3 uninduced inactive
CC(C)CC1Nc2ncnc(N3CCN(c4ccccc4)CC3)c2N(Cc2ccc(Cl)cc2)C1=O (stereo not drawn)	none
Oc1cccc(C(=S)N2CCC(Cc3ccccc3)CC2)c1	none
Cc1c(C)n(C(=O)CN2CCN(c3ccccc3)CC2)c2ccccc12	KCNK3 inh -10 | KCNK9 block conf inactive | Kir21 sel inactive | KCNK9 uninduced inactive | KCNK3 confirm 83 | KCNK3 uninduced inactive
Cc1cccc(OCCCC(=O)N2CCCc3ccccc32)c1C	none | KCNK9 block conf inactive | Kir21 sel inactive | KCNK9 uninduced inactive
COc1cc(NC(=O)CN2C(=O)COc3ccc(S(=O)(=O)N4CCCC4)cc32)cc(OC)c1	KCNK9 inh -11, KCNK3 inh -11 | KCNK9 block conf 52% | Kir21 sel inactive | KCNK9 uninduced 30% | KCNK3 confirm 105 | KCNK3 uninduced inactive
CCC(C)NC(=O)c1cc(-c2ccc3c(c2)OCO3)on1 (stereo not drawn)	none
Cc1ccc(CSCC(=O)N/N=C/c2cccc(OC3CSC3)c2)cc1	none | KCNK9 block conf inactive | Kir21 sel inactive | KCNK9 uninduced inactive
CCOC(=O)c1[nH]c(C)c(C(=O)OCC(=O)N(Cc2ccccc2)C(C)C)c1C	none (no result: KCNQ1 act, KCNK9 inh, KCNQ1 block, hERG rescue, Kir21 block)
COc1cc(OC)c(OC)cc1CN1CCCC(C(=O)c2ccc3c(c2)OCO3)C1 (stereo not drawn)	none
O=C(COc1ccccc1)Nc1nnc(-c2ccc3c(c2)CCCC3)o1	none
CCOC(=O)c1ccc(NC(=O)COc2ccccc2CNCCc2ccccc2)cc1	KCNK9 inh -8.1, KCNQ1 block 11, KCNK3 inh -12 | KCNK9 block conf 30% | Kir21 sel inactive | KCNK9 uninduced inactive | KCNK3 confirm 104 | KCNK3 uninduced inactive
CCc1cc(=O)oc2cc(C)cc(OCC(=O)N3CCC(C(=O)NC(C)C)(c4ccccc4)CC3)c12	KCNK9 inh -19, KCNK3 inh -14 | KCNK9 block conf 65% | Kir21 sel inactive | KCNK9 uninduced 26% | KCNK3 confirm 100 | KCNK3 uninduced inactive

Source: PubChem BioAssay (Johns Hopkins Ion Channel Center)
